# Reference: ChEMBL document CHEMBL5661979, “Pharmacological inhibition of BMK1 suppresses tumor growth through promyelocytic leukemia protein” (Cancer Cell, 2010)
# pIC50: −log10 of the molar value.
# Legend:
# Format in all cases: subcellular
# [1] = molecular target: T1, Dual specificity mitogen-activated protein kinase kinase 7 (Homo sapiens) (UniProt O14733); assay: Inhibition of MAP2K7 in human HeLa cells lysate at 50 uM pre incubated for 15 mins followed by ADP acyl phosphate probe addition and measured after 10 mins by LC-MS/MS analysis relative to control; conditions: time 25.0 min
# T1 sequence (whole entry): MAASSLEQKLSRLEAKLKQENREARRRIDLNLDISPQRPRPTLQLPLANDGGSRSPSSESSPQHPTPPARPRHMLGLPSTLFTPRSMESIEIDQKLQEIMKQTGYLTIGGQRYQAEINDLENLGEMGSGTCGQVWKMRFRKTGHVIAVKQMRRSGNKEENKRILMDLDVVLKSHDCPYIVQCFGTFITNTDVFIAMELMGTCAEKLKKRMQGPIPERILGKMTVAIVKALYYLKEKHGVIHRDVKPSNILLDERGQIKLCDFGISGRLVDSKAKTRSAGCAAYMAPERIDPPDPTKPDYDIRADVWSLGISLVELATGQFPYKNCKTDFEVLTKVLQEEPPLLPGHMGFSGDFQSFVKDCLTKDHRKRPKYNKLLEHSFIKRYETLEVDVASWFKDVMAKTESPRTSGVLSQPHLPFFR
# [2] = molecular target: T2, Dual specificity mitogen-activated protein kinase kinase 6 (Homo sapiens) (UniProt P52564); assay: Inhibition of MAP2K6 in human HeLa cells lysate at 2 uM pre incubated for 15 mins followed by ADP acyl phosphate probe addition and measured after 10 mins by LC-MS/MS analysis relative to control; conditions: time 25.0 min
# T2 sequence (whole entry): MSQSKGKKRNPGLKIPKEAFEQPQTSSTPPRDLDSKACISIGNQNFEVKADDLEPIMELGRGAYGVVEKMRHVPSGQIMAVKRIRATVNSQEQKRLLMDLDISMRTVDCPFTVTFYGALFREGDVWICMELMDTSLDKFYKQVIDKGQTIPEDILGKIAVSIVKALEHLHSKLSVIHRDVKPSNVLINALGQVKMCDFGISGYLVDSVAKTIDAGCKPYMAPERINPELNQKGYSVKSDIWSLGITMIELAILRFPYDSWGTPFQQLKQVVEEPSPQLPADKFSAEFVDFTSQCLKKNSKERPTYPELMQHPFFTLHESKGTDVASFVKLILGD
# [3] = molecular target: T3, Serine/threonine-protein kinase Sgk3 (Homo sapiens) (UniProt Q96BR1); assay: Inhibition of SGK3 in human HeLa cells lysate at 10 uM pre incubated for 15 mins followed by ATP acyl phosphate probe addition and measured after 10 mins by LC-MS/MS analysis relative to control; conditions: time 25.0 min
# T3 sequence (whole entry): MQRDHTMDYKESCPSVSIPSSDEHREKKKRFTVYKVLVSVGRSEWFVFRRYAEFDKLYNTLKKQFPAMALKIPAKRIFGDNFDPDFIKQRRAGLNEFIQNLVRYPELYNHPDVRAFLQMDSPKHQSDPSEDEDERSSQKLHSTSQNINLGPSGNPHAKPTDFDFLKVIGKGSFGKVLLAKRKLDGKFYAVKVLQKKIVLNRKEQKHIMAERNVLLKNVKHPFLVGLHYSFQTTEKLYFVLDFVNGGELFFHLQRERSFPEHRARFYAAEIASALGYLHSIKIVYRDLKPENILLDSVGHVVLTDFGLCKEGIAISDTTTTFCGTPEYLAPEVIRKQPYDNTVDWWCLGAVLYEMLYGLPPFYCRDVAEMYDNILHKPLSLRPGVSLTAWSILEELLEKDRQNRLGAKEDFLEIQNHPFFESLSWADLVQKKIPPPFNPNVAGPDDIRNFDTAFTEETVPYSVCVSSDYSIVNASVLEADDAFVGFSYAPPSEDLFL
# [4] = molecular target: Calcium/calmodulin-dependent protein kinase type 1D (Homo sapiens, UniProt Q8IU85); assay: Inhibition of CAMK1d in human HeLa cells lysate at 10 uM pre incubated for 15 mins followed by ATP acyl phosphate probe addition and measured after 10 mins by LC-MS/MS analysis relative to control; conditions: time 25.0 min
# Sequence of Calcium/calmodulin-dependent protein kinase type 1D (Q8IU85 whole entry, looked up, the tested form may be a part): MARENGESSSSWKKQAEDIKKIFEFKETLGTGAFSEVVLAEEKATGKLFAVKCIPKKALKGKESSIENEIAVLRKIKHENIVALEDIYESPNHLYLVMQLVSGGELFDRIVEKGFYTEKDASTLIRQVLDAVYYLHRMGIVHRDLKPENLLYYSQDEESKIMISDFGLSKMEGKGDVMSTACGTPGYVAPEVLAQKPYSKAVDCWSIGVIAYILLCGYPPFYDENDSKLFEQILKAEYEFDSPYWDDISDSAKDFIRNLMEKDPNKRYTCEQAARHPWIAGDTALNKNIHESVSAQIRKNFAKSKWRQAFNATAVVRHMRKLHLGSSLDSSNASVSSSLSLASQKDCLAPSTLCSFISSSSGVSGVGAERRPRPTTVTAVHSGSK
# Summary of the method: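 KiNativ-type profiling in HeLa lysate (5 mg/mL total protein). Lysate preincubated 15 min with inhibitor at 50, 10, 2, 0.8 or 0 μM, then ATP or ADP acylphosphate probe added (5 μM final) for 10 min. Reaction stopped with urea and analysed by targeted MS, using up to four fragment ions per kinase peptide-probe conjugate. % inhibition calculated against untreated lysate. Duplicate reactions.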
# [5] = molecular target: Ribosomal protein S6 kinase beta-1 (Homo sapiens, UniProt P23443); assay: Inhibition of P70S6K in human HeLa cells lysate at 10 uM pre incubated for 15 mins followed by ATP acyl phosphate probe addition and measured after 10 mins by LC-MS/MS analysis relative to control; conditions: time 25.0 min
# Sequence of Ribosomal protein S6 kinase beta-1 (P23443 whole entry, looked up): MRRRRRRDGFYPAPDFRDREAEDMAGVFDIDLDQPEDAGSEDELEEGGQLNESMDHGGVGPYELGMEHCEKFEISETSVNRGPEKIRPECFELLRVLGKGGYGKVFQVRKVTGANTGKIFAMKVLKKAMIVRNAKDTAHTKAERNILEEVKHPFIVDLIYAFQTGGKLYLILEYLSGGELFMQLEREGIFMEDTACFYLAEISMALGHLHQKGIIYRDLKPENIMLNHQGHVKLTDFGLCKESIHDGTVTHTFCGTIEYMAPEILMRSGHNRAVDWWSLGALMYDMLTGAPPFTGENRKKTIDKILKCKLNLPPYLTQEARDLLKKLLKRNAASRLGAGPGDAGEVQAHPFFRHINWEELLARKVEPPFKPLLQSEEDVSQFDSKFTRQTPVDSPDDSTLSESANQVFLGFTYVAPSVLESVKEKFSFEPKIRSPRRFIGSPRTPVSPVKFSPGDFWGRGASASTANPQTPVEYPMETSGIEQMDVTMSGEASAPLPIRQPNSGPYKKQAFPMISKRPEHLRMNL
# [6] = molecular target: T4, Phosphatidylinositol 5-phosphate 4-kinase type-2 alpha (Homo sapiens, UniProt P48426); assay: Inhibition of PIP5K2A LIP1 site in human HeLa cells lysate pre incubated for 15 mins followed by ADP acyl phosphate probe addition and measured after 10 mins by LC-MS/MS analysis
# T4 sequence (P48426 whole entry): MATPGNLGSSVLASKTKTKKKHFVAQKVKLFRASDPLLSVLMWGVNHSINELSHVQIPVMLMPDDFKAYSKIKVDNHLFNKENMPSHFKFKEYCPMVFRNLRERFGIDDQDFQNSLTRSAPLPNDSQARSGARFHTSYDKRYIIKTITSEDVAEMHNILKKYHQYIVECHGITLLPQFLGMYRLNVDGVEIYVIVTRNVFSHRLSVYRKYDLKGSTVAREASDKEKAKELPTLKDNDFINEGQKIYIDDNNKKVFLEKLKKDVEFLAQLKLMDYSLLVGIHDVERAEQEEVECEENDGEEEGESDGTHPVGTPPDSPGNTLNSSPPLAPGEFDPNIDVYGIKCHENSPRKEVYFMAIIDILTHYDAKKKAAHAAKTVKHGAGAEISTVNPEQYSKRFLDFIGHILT
# [7] = molecular target: T5, Phosphatidylinositol 5-phosphate 4-kinase type-2 alpha (Homo sapiens) (UniProt P48426); assay: Inhibition of PIP5K2A LIP1 site in human HeLa cells lysate at 10 uM pre incubated for 15 mins followed by ADP acyl phosphate probe addition and measured after 10 mins by LC-MS/MS analysis relative to control; conditions: time 25.0 min
# T5 sequence (whole entry): T4 sequence (P48426 whole entry)
smiles,measurement,setting,value
CCOc1cc(N2CCC(O)CC2)ccc1Nc1ncc2c(n1)N(C)c1ccccc1C(=O)N2C,inhibition,[1],4.2%
same,inhibition,[2],6.7%
same,inhibition,[3],4.4%
same,inhibition,[4],-7.6%
same,inhibition,[5],-9.6%
same,pIC50,[6],< 4.30
same,inhibition,[7],5%
